This passage reports MIC results from ChEMBL document CHEMBL1629560, “Gain-of-function mutations in the transcription factor MRR1 are responsible for overexpression of the MDR1 efflux pump in fluconazole-resistant Candida dubliniensis strains” (2008).

In brackets after ≈: the same amount, converted by molar mass.

Experiment [1] has as its system Candida albicans. Put plainly: Antimicrobial activity against wild-type Candida albicans SC5314 by microdilution method. The experiment is classed as functional. The essentials:
(§1)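 Broth microdilution was run in HR medium with NaHCO3 and 0.2 M phosphate buffer (pH 7.2), using serial twofold dilutions. Starting assay concentrations were fluconazole 200 μg/ml, cerulenin 50 μg/ml and brefeldin A 200 μg/ml. Fluconazole stock was prepared in water; cerulenin and brefeldin A stocks were in DMSO. Strains were kept at −80°C and subcultured on YPD at 30°C.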
(In general: Broth dilution looks for growth in wells or tubes with falling amounts of substance.)

For experiment [2], the system named is Candida albicans. Put plainly: Antimicrobial activity against mrr1-deficient Candida albicans by microdilution method. The class given is functional. In short, it runs like this: as §1
Experiment [3] deals with Candida albicans. Put plainly: Antimicrobial activity against Candida albicans harboring MRR1 gene by microdilution method. The experiment is classed as functional. In short, it runs like this: (§2)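 MRR1 alleles were expressed from the ADH1 promoter as single-copy integrations in C. albicans SC5314 mrr1Δ mutants, selected with nourseothricin. Broth microdilution was run in HR medium with NaHCO3 and 0.2 M phosphate buffer (pH 7.2), using serial twofold dilutions. Starting assay concentrations were fluconazole 200 μg/ml, cerulenin 50 μg/ml and brefeldin A 200 μg/ml.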

Experiment [4] deals with Candida dubliniensis. The experiment can be described thus: Antimicrobial activity against Candida dubliniensis harboring MRR1 CM1 mutant gene by microdilution method. The class given is functional. In short, it runs like this:
as §2

The subject of experiment [5] is Candida dubliniensis. The experiment can be described thus: Antimicrobial activity against Candida dubliniensis harboring MRR1 CM2 mutant gene by microdilution method. The class given is functional. In short, it runs like this:
as §2

Experiment [6] concerns Candida dubliniensis. Put plainly: Antimicrobial activity against Candida dubliniensis harboring MRR1 CD57 mutant gene by microdilution method. The experiment is classed as functional. In short, it runs like this: as §2
In experiment [7] the test system is Candida dubliniensis. The experiment can be described thus: Antimicrobial activity against Candida dubliniensis harboring MRR1 CD57B mutant gene by microdilution method. The class given is functional. The essentials: as §2
The subject of experiment [8] is Candida albicans. The experiment can be described thus: Antimicrobial activity against Candida albicans harboring MRR1 CD57A mutant gene by microdilution method.
Experiment [9] deals with Candida albicans. Put plainly: Antimicrobial activity against Candida albicans harboring MRR1 CD51-2A mutant gene by microdilution method.
Experiment [10] deals with Candida albicans. Put plainly: Antimicrobial activity against Candida albicans harboring MRR1 CD51-2B mutant gene by microdilution method.
Experiment [11] concerns Candida albicans. The experiment can be described thus: Antimicrobial activity against Candida albicans harboring P683S mutation in MRR1F5 gene by microdilution method.

Usually MIC stands for the smallest concentration in the dilution series that meets the test's criterion for growth inhibition. High values mean a need for much substance, low ones inhibition by little substance. On to `C[C@H]1CCC/C=C/[C@@H]2C[C@H](O)C[C@H]2[C@H](O)/C=C/C(=O)O1` [BREFELDIN A], for which the minimum inhibitory concentration (MIC) in experiment [1] is 1.56 µg/mL (≈ 5.56 µM); in [2] it was 1.56 µg/mL (≈ 5.56 µM); in [3], 1.56 µg/mL (≈ 5.56 µM); in experiment [4], 1.56 µg/mL (≈ 5.56 µM); in experiment [5] it was 12.5 µg/mL (≈ 44.6 µM); in [6], 1.56 µg/mL (≈ 5.56 µM). In addition, the MIC in experiment [7] worked out at 12.5 µg/mL (≈ 44.6 µM); in experiment [8], 12.5 µg/mL (≈ 44.6 µM); in experiment [9] it was 12.5 µg/mL (≈ 44.6 µM); in experiment [10] it was 3.13 µg/mL (≈ 11.2 µM); in [11], 25 µg/mL (≈ 89.2 µM).

With `C/C=C/C/C=C/CCC(=O)[C@H]1O[C@H]1C(N)=O` [CERULENIN], the MIC in experiment [1] is 0.2 µg/mL (≈ 0.896 µM); in [2] it was 0.2 µg/mL (≈ 0.896 µM); in experiment [3], 0.2 µg/mL (≈ 0.896 µM); in experiment [4], 0.2 µg/mL (≈ 0.896 µM); in experiment [5] it was 3.13 µg/mL (≈ 14 µM); in experiment [6], 0.2 µg/mL (≈ 0.896 µM). The MIC in experiment [7] stood at 3.13 µg/mL (≈ 14 µM); in [8], 3.13 µg/mL (≈ 14 µM); in experiment [9], 3.13 µg/mL (≈ 14 µM); in experiment [10], 0.78 µg/mL (≈ 3.49 µM); in [11] it was 6.25 µg/mL (≈ 28 µM).

Consider `OC(Cn1cncn1)(Cn1cncn1)c1ccc(F)cc1F` [FLUCONAZOLE], for which the MIC in experiment [1] came to 0.1 µg/mL (≈ 0.327 µM); in experiment [2], 0.1 µg/mL (≈ 0.327 µM); in [3] it was 0.1 µg/mL (≈ 0.327 µM); in experiment [4], 0.1 µg/mL (≈ 0.327 µM); in experiment [5] it was 0.78 µg/mL (≈ 2.55 µM); in [6] it was 0.1 µg/mL (≈ 0.327 µM). The MIC in experiment [7] was found to be 0.78 µg/mL (≈ 2.55 µM); in experiment [8], 0.78 µg/mL (≈ 2.55 µM); in experiment [9], 0.78 µg/mL (≈ 2.55 µM); in experiment [10], 0.39 µg/mL (≈ 1.27 µM); in [11], 3.13 µg/mL (≈ 10.2 µM).
